Results reported in ChEMBL document CHEMBL2021895 (Eur J Med Chem, 2012).

Assays:
MDA-MB-231 = assay: Cytotoxicity against human MDA-MB-231 cells after 72 hrs using resazurin dye by microtiter plate fluorimeter analysis; type: functional; settings: MDA-MB-231, 72 h
[1] = Cytotoxicity against human H1299 cells after 72 hrs using resazurin dye by microtiter plate fluorimeter analysis; type: functional; settings: NCI-H1299, 72 h
K562 = assay: Cytotoxicity against human K562 cells after 72 hrs using resazurin dye by microtiter plate fluorimeter analysis; type: functional; settings: K562, 72 h
[2] = Inhibition of sheep brain tubulin polymerization using DAPI by fluorescence assay; parameters: species or system Ovis aries
How it was run: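 Tubulin purified by two assembly–disassembly cycles, in 0.1 M MES, 0.5 mM MgCl2, 1 mM EGTA, 1 mM GTP, pH 6.6 (about 2-3 mg/mL). Assembly followed by DAPI fluorescence at 37°C.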

HCT-116 = assay: Cytotoxicity against human HCT116 cells after 72 hrs using resazurin dye by microtiter plate fluorimeter analysis; type: functional; settings: HCT-116, 72 h

SMILES	GI50 (MDA-MB-231) [nM]	GI50 [1] [nM]	GI50 (K562) [nM]	IC50 [2] [nM]	GI50 (HCT-116) [nM]
C=C(c1ccc(OC)c(O)c1)c1cc(OC)c(OC)c(OC)c1	4	3	5	2200	3
COc1ccc(/C=C\c2cc(OC)c(OC)c(OC)c2)cc1O [COMBRETASTATIN A4]	3	5	4		2
